≈ marks a conversion by molar mass, not a printed value.
What was measured:
[1] = Half life in human hepatocytes at 1 uM measured after 30 mins by LC-MS/MS analysis; type: ADME, cell-based, Hepatocyte
How it was run: (§1)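 Pooled male CD-1 mouse or pooled human hepatocytes, pre-incubated 20 min at 37 °C in CO2. Compound at 1 µM final with 1 million cells/mL. Samples taken at 0 and 30 min, quenched and centrifuged 15 min at 4 °C. Parent compound remaining measured by LC-MS/MS.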

[2] = system: Mycobacterium tuberculosis H37Rv; assay: Inhibition of ATP synthase in Mycobacterium tuberculosis H37Rv assessed as reduction in bacterial growth incubated for 7 days by microplate alamar blue assay; settings: time 7.0 day
How it was run: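 Microplate alamar blue assay. Strains grown to late log phase in 7H9 broth with 0.2% glycerol, 0.05% Tween 80 and 10% ADC, then washed, filtered (8 µm) and frozen. Twofold compound dilutions with 2×10^5 CFU per well at 37 °C. On day 7, Tween 80 and alamar blue added; after 16–24 h, fluorescence read at 530/590 nm. MIC is the lowest concentration giving ≥90% fluorescence reduction versus bacterium-only controls.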

[3] = Intrinsic clearance in CD-1 mouse hepatocytes at 1 uM measured after 30 mins by LC-MS/MS analysis; type: ADME, cell-based, Hepatocyte; settings: 0.5 h; how it was run: as §1
[4] = biological target: Voltage-gated inwardly rectifying potassium channel KCNH2 (Homo sapiens, UniProt Q12809); assay: Inhibition of human ERG stably expressed in HEK293 cells by whole-cell manual patch clamp method; type: cell-based
[5] = Half life in CD-1 mouse hepatocytes at 1 uM measured after 30 mins by LC-MS/MS analysis; type: ADME, cell-based, Hepatocyte; how it was run: as §1
[6] = system: Vero; assay: Cytotoxicity against African green monkey Vero cells assessed as reduction in cell viability measured after 48 hrs by MTT assay; type: cell-based; settings: Chlorocebus sabaeus
How it was run: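 Vero cells grown in RPMI1640 with 10% FBS at 37 °C, 5% CO2, seeded at 4×10^5 cells/mL. Threefold dilutions from 64 to 0.26 µg/mL final, incubated 48 h at 37 °C. Monolayers washed with HBSS, then MTT added for 4 h. Absorbance read at 492 nm.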

[7] = Intrinsic clearance in human hepatocytes at 1 uM measured after 30 mins by LC-MS/MS analysis; type: ADME, cell-based, Hepatocyte; settings: 0.5 h; how it was run: as §1
[8] = Oral bioavailability in Balb/c mouse at 50 mg/kg by LC-MS analysis; type: ADME, organism-based; settings: in vivo
How it was run: (§2)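 Male Balb/c mice (26–27 g), three per route. Single dose of 50 mg/kg p.o. in 0.5% carboxymethyl cellulose (5 mg/mL), or 5 mg/kg i.v. in 10% DMSO/50% PEG400/40% water (1 mg/mL). Blood taken at 5, 15, 30 min, 1, 2, 4, 7 and 24 h. Plasma extracted with acetonitrile (terfenadine internal standard) and quantified by LC-MS/MS in positive ESI. Non-compartmental analysis. F = dose-corrected AUC p.o./i.v.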

[9] = Tmax in Balb/c mouse at 50 mg/kg, po by LC-MS analysis; type: ADME, organism-based; settings: in vivo; how it was run: as §2
[10] = AUC (0 to t) in Balb/c mouse at 50 mg/kg, po by LC-MS analysis; type: ADME, organism-based; design: dose 50 mg/kg; settings: in vivo; how it was run: as §2
[11] = Clearance in Balb/c mouse at 5 mg/kg, iv by LC-MS analysis; type: ADME, organism-based; settings: in vivo; how it was run: as §2
[12] = MRT (0 to infinity) in Balb/c mouse at 50 mg/kg, po by LC-MS analysis; type: ADME, organism-based; settings: in vivo; how it was run: as §2
[13] = AUC (0 to t) in Balb/c mouse at 5 mg/kg, iv by LC-MS analysis; type: ADME, organism-based; design: dose 5 mg/kg; settings: in vivo; how it was run: as §2
[14] = Elimination half life in Balb/c mouse at 50 mg/kg, po by LC-MS analysis; type: ADME, organism-based; settings: in vivo, read-out: beta t1/2 (converted); how it was run: as §2
[15] = Cmax in Balb/c mouse at 50 mg/kg, po by LC-MS analysis; type: ADME, organism-based; design: route oral, dose 50 mg/kg; settings: in vivo; how it was run: as §2
[16] = MRT (0 to infinity) in Balb/c mouse at 5 mg/kg, iv by LC-MS analysis; type: ADME, organism-based; settings: in vivo; how it was run: as §2
[17] = AUC (0 to infinity) in Balb/c mouse at 50 mg/kg, po by LC-MS analysis; type: ADME, organism-based; design: route oral, time infinity, dose 50 mg/kg; settings: in vivo; how it was run: as §2
[18] = AUC (0 to infinity) in Balb/c mouse at 5 mg/kg, iv by LC-MS analysis; type: ADME, organism-based; design: time infinity, route intravenous, dose 5 mg/kg; settings: in vivo; how it was run: as §2
[19] = Elimination half life in Balb/c mouse at 5 mg/kg, iv by LC-MS analysis; type: ADME, organism-based; settings: in vivo, read-out: beta t1/2 (converted); how it was run: as §2

Voltage-gated inwardly rectifying potassium channel KCNH2, sequence (Q12809 whole entry): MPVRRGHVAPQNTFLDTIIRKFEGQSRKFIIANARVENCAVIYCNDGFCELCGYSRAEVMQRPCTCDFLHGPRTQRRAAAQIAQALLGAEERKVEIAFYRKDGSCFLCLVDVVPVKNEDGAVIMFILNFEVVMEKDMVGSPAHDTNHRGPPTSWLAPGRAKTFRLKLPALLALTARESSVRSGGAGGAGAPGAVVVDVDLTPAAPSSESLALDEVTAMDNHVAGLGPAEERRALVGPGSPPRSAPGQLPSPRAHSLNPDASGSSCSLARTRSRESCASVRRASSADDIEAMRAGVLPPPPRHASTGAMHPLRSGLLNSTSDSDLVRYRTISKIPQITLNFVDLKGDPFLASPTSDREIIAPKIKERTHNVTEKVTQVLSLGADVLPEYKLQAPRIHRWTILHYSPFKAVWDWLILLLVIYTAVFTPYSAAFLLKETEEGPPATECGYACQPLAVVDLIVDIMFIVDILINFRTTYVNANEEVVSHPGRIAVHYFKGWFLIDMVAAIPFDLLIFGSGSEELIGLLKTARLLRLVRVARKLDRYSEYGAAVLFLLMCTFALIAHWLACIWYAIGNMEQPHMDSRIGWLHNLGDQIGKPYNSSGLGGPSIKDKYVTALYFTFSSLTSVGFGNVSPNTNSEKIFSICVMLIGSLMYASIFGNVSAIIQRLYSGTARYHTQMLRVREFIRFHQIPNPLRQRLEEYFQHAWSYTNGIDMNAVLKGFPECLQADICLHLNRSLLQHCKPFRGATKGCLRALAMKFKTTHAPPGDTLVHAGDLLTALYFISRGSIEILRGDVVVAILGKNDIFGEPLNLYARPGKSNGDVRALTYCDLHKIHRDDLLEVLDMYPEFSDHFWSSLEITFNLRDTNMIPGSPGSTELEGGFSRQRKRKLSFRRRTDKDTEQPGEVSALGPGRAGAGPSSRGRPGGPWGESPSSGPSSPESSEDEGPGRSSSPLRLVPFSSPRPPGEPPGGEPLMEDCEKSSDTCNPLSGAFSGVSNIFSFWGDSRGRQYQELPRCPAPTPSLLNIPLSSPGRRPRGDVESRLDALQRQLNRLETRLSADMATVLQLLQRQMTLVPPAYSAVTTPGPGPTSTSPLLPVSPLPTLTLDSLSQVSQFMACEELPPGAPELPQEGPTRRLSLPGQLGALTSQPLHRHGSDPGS

Compound | MIC=>90 [2] [µg/mL] | IC50 [6] [µg/mL] | also measured
O=c1c(NCc2ccccn2)c(Nc2ccc(N3CCSCC3)cc2)c1=O | 1.54 (≈ 4.06 µM) | > 64 | half-life at 1 µM [1]: 12.1 min; intrinsic clearance [3]: 55.1 µL/min; IC50 [4]: > 30 µM; half-life at 1 µM [5]: 12.6 min; intrinsic clearance [7]: 57.2 µL/min
COc1cccc(Nc2c(NCc3ccccn3)c(=O)c2=O)c1 | 6.02 (≈ 19.5 µM) | – | –
O=c1c(NCc2ccccn2)c(Nc2ccc(C(F)(F)F)cc2)c1=O | 14.9 (≈ 42.9 µM) | – | –
O=c1c(NCc2ccccn2)c(Nc2ccc3[nH]ccc3c2)c1=O | > 32 | – | –
CN(C)c1ccc(Nc2c(NCc3ccccn3)c(=O)c2=O)cc1 | 2 (≈ 6.19 µM) | – | –
Cc1ccc(CNc2c(Nc3ccc(N4CCSCC4)cc3)c(=O)c2=O)nc1 | > 32 | – | –
O=c1c(NCc2ccccn2)c(Nc2ccc(N3CC[S+]([O-])CC3)cc2)c1=O | 15.8 (≈ 39.9 µM) | – | –
O=c1c(NCc2cccnc2)c(Nc2ccc(N3CCSCC3)cc2)c1=O | > 32 | – | –
COc1ccc(Nc2c(NCc3ccccn3)c(=O)c2=O)cc1 | 3.42 (≈ 11 µM) | – | –
O=c1c(NCc2ccccn2)c(Nc2ccc3c(c2)CCC3)c1=O | 0.979 (≈ 3.07 µM) | > 64 | half-life at 1 µM [1]: 10.3 min; intrinsic clearance [3]: 62.4 µL/min; IC50 [4]: > 30 µM; half-life at 1 µM [5]: 11.1 min; intrinsic clearance [7]: 67.1 µL/min
NNC(=O)c1ccncc1 | 0.019 (≈ 0.139 µM) | – | –
O=c1c(NCc2ccccn2)c(Nc2ccc(N3CCOCC3)nc2)c1=O | > 32 | – | –
O=C1NC(=O)C(c2ccc(N3CCOCC3)cc2)=C1NCc1ccncc1 | > 32 | – | –
O=C1CCCc2cc(Nc3c(NCc4ccccn4)c(=O)c3=O)ccc21 | 0.739 (≈ 2.13 µM) | > 64 | half-life at 1 µM [1]: 41.9 min; intrinsic clearance [3]: 67.2 µL/min; half-life at 1 µM [5]: 10.3 min; intrinsic clearance [7]: 16.6 µL/min
O=C1NC(=O)C(c2ccc(N3CCOCC3)cc2)=C1NCc1cccnc1 | > 32 | – | –
O=C1COCCN1c1ccc(Nc2c(NCc3ccccn3)c(=O)c2=O)cc1 | 7.75 (≈ 20.5 µM) | – | –
COc1cc(Nc2c(NCc3ccccn3)c(=O)c2=O)ccc1N1CCSCC1 | > 32 | – | –
N#Cc1cc(Nc2c(NCc3ccccn3)c(=O)c2=O)ccc1N1CCSCC1 | 1.23 (≈ 3.04 µM) | > 64 | –
O=c1c(NCc2ccccn2)c(Nc2ccc3scnc3c2)c1=O | 0.963 (≈ 2.86 µM) | > 64 | IC50 [4]: > 10 µM
O=c1c(NCc2ccccn2)c(Nc2ccc3ncsc3c2)c1=O | 1.91 (≈ 5.68 µM) | > 64 | –
O=C1OCC(NCc2ccccn2)=C1c1ccc(N2CCOCC2)cc1 | > 32 | – | –
O=C1OCC(c2ccc(N3CCOCC3)cc2)=C1NCc1ccccn1 | > 32 | – | –
O=c1c(NCc2ccccn2)c(Nc2ccc(Cl)cc2)c1=O | 7.7 (≈ 24.5 µM) | – | –

Compound | MIC=>90 [2] [µg/mL] | IC50 [6] [µg/mL] | also measured
O=c1c(NCc2ccccn2)c(Nc2ccc3sccc3c2)c1=O | > 32 | – | –
O=C1CCc2cc(Nc3c(NCc4ccccn4)c(=O)c3=O)ccc21 | 3.46 (≈ 10.4 µM) | > 64 | –
Cc1cc(Nc2c(NCc3ccccn3)c(=O)c2=O)ccc1N1CCSCC1 | 0.496 (≈ 1.26 µM) | > 64 | half-life at 1 µM [1]: 9 min; intrinsic clearance [3]: 127.8 µL/min; IC50 [4]: > 10 µM; half-life at 1 µM [5]: 5.4 min; intrinsic clearance [7]: 77 µL/min
Cc1cc(Nc2c(NCc3ccccn3)c(=O)c2=O)ccc1N1CCOCC1 | 2.45 (≈ 6.48 µM) | > 64 | –
O=c1c(NCc2ccccn2)c(Nc2ccc(N3CCSCC3)c(C(F)(F)F)c2)c1=O | 9.4 (≈ 21 µM) | – | –
O=c1c(NCc2ccccn2)c(Nc2ccc(N3CCOCC3)cc2)c1=O | 3.75 (≈ 10.3 µM) | > 64 | half-life at 1 µM [1]: > 93.2 min; intrinsic clearance [3]: < 7.4 µL/min; IC50 [4]: > 30 µM; half-life at 1 µM [5]: > 93.2 min; intrinsic clearance [7]: < 7.4 µL/min
O=c1c(NCc2ccccn2)c(Nc2ccc3c(c2)OCO3)c1=O | 0.452 (≈ 1.4 µM) | > 64 | bioavailability [8]: 13.1%; Tmax [9]: 49.8 min; half-life at 1 µM [1]: > 93.2 min; AUC(0-t) [10]: 2200 ng·h/mL; clearance [11]: 51.4 mL/min/kg; MRT inf [12]: 81.6 min; AUC(0-t) [13]: 1670 ng·h/mL; intrinsic clearance [3]: 40.8 µL/min; IC50 [4]: > 30 µM; half-life [14]: 30.6 min; Cmax [15]: 1330 ng/mL; half-life at 1 µM [5]: 17 min; MRT inf [16]: 16.8 min; intrinsic clearance [7]: < 7.4 µL/min; AUC(0-inf) [17]: 2200 ng·h/mL; AUC(0-inf) [18]: 1670 ng·h/mL; half-life [19]: 19.8 min
O=c1c(NCc2ccccn2)c(Nc2ccc3c(c2)OCCCO3)c1=O | 2.22 (≈ 6.32 µM) | > 64 | –
COc1ccccc1Nc1c(NCc2ccccn2)c(=O)c1=O | > 32 | – | –
CO[C@H]1/C=C/O[C@@]2(C)Oc3c(C)c(O)c4c(O)c(c(/C=N/N5CCN(C)CC5)c(O)c4c3C2=O)NC(=O)/C(C)=C\C=C\[C@H](C)[C@H](O)[C@@H](C)[C@@H](O)[C@@H](C)[C@H](OC(C)=O)[C@@H]1C | 0.015 (≈ 0.0182 µM) | – | –
O=c1c(NCc2ccccn2)c(Nc2ccc(N3CCOCC3)cn2)c1=O | > 32 | – | –
O=C1CCc2ccc(Nc3c(NCc4ccccn4)c(=O)c3=O)cc21 | 1.83 (≈ 5.5 µM) | > 64 | –
O=C1OCC(NCc2cccnc2)=C1c1ccc(N2CCOCC2)cc1 | > 32 | – | –
O=C1OCC(NCc2ccccn2)=C1c1ccc(N2CCSCC2)cc1 | > 32 | – | –
O=c1c(NCc2ccccn2)c(Nc2ccc3c(c2)OCCO3)c1=O | 1.89 (≈ 5.59 µM) | > 64 | –
O=c1c(NCc2ccccn2)c(Nc2ccc(N3CCCOCC3)cc2)c1=O | 6.65 (≈ 17.6 µM) | – | –
O=c1c(NCc2ccccn2)c(Nc2cccc(N3CCSCC3)c2)c1=O | > 32 | – | –
O=C1OCC(c2ccc(N3CCOCC3)cc2)=C1NCc1cccnc1 | > 32 | – | –
Cc1cccc(CNc2c(Nc3ccc(N4CCSCC4)cc3)c(=O)c2=O)n1 | 3.65 (≈ 9.24 µM) | – | –
O=C1NC(=O)C(c2ccc(N3CCOCC3)cc2)=C1NCc1ccccn1 | > 32 | – | –
O=c1c(NCc2ccccn2)c(Nc2ccc(N3CCCCC3)cc2)c1=O | 3.76 (≈ 10.4 µM) | – | –
O=c1c(NCc2ccccn2)c(-c2ccc(N3CCOCC3)cc2)c1=O | 0.12 (≈ 0.343 µM) | > 64 | half-life at 1 µM [1]: 31.7 min; intrinsic clearance [3]: 40.6 µL/min; IC50 [4]: > 30 µM; half-life at 1 µM [5]: 17.1 min; intrinsic clearance [7]: 21.9 µL/min

— ChEMBL document CHEMBL4765447, “Design, synthesis and biological evaluation of diamino substituted cyclobut-3-ene-1,2-dione derivatives for the treatment of drug-resistant tuberculosis” (Eur J Med Chem, 2020)
